Bioassay records from PubChem.
Hits are enriched below; roughly 3.1% of the tested compounds scored in any of these assays.
MEKK3 PB1 HTS: modulators of MEKK3-MEK5 PB1 binding, primary screen, biochemical, wildtype MEKK3, multiplex bead flow cytometry, Alexa488-MEK5 | 290,000 compounds, 1.4% hits | binding response (% of control), % at 10 µM | bead-based flow cytometry, Alexa488-MEK5 binding to MEKK3; actives lie on both sides; 0 = blocked by unlabeled MEK5, 100 = vehicle | Mitogen-activated protein kinase kinase kinase 3 (Homo sapiens), Q99759;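 active = binding response more than 3 SD above or below the average of its plate-row segment, actives on both sides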;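 also: Alexa488 bead fluorescence after subtracting the streptavidin-only scavenger bead signal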
MEKK2 WT-MEK5: modulators of MEK5 binding to wildtype MEKK2, primary screen, biochemical, multiplex bead flow cytometry, Alexa488-MEK5; binding response (% of control), % at 10 µM; 290,000 compounds, 1.1% hits; Mitogen-activated protein kinase kinase kinase 2 (Homo sapiens), Q9Y2U5; Alexa488-MEK5 binding to MEKK2 WT; actives lie on both sides; AID 1531, 2009; in the data active = binding response below about 67% or above about 130%
Apaf-1 inh: inhibitors of human Apaf-1 apoptosome, primary screen, biochemical, DEVD-Rh110 fluorescence, uHTS; 330,000 compounds, 0.71% hits; inhibition, % at 20 µM; Apoptotic protease-activating factor 1 (Homo sapiens), O14727; AID 489030, 2010; reconstituted apoptosome caspase-3 activity; active = inhibition of at least 40% at 20 µM;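 also: plate controls were DMSO wells for no effect and DEVD-CHO caspase inhibitor wells for full effect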
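detection = Rh110 fluorescence intensity | test system = biochemical Apaf-1 apoptosome reconstitution | also added = cytochrome c and DEVD-Rh110 substrate | schedule = 30 min plus 50 min, RT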
MEKK2mut PB1 HTS: MEK5 binding signal on mutant MEKK2 PB1, primary screen, biochemical, multiplex bead flow cytometry, Alexa488-MEK5; percent response, % at 10 µM; 290,000 compounds, 0.35% hits; Alexa488-MEK5 binding to MEKK2 mutant; in the data active = percent response above about 24%, passing the limit was not always enough
PREPL inhibitor: PREPL enzyme inhibitors, primary screen, biochemical, fluorescence polarization | inhibition, % at 5.96 µM | 320,000 compounds, 0.68% hits | Prolyl endopeptidase-like (Homo sapiens), Q4J6C6 | recombinant PREPL, fluorescence polarization activity-based probe; in the data active = inhibition above about 43%;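 also: 0% = enzyme with DMSO and 100% = wells lacking enzyme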
UBC13 inh: UBC13 polyubiquitin chain formation inhibitors, primary screen, biochemical, TR-FRET, uHTS; Ubiquitin-conjugating enzyme E2 N (Homo sapiens), P61088; inhibition, % at 20 µM; 330,000 compounds, 0.47% hits; AID 485273, 2010; in the data active = inhibition above about 45%, passing the limit was not always enough
Target sequence (P61088 whole entry, looked up): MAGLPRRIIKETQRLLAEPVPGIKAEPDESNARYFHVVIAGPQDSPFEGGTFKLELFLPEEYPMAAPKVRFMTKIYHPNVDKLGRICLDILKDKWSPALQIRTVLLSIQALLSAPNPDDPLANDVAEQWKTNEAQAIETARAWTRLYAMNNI
MEKK2wt confirm: modulators of MEK5 binding to wildtype MEKK2, confirmation, biochemical, single concentration, multiplex bead flow cytometry | 5,900 compounds, 2.4% hits | binding response (% of control), % at 10 µM | Alexa488-MEK5 binding to MEKK2 WT; actives lie on both sides | AID 1892, 2009 | shares compounds with MEKK3 PB1 HTS; in the data active = binding response below about 16% or above about 210%; inactive = in between
MEKK2mut-MEK5: mutant MEKK2 PB1-MEK5 binding signal retest – biochemical, single concentration, multiplex bead flow cytometry, confirmation; shares compounds with MEKK3 PB1 HTS; Alexa488-MEK5 binding to MEKK2 mutant; percent response, % at 10 µM; 5,900 compounds, 2% hits; in the data active = percent response mostly above about 71%, no sharp cut-off; inactive = mostly below about 38%;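 also: higher means compound restores mutant binding toward wildtype level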
MEKK3 confirm: MEKK3 wild-type PB1 binding to MEK5, inhibitors, confirmation, biochemical, bead multiplex flow cytometry, single concentration, wildtype | 5,900 compounds, 1.8% hits | binding response (% of control), % at 10 µM | Alexa488-MEK5 binding to MEKK3; hits give low values | shares compounds with MEKK3 PB1 HTS;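 active = binding response below 72% of control, or above a set upper limit, though filed actives all read lower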;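 also: 100% = DMSO only wells and 0% = binding blocked by excess unlabeled MEK5; lower values mean stronger disruption of MEK5 binding to MEKK3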
The depositor's hits bear a star; . = not tested or not shown; [ ] = another dose, or the depositor's remark.

SMILES	MEKK3 PB1 HTS	MEKK2 WT-MEK5	Apaf-1 inh	MEKK2mut PB1 HTS	PREPL inhibitor	UBC13 inh	MEKK2wt confirm	MEKK2mut-MEK5	MEKK3 confirm
CCCCN(CC)C(=O)Cc1ccc(Br)cc1	128*	105	2	0	-3	-13	95	5	104
O=C(NCCN1CCCCCC1)c1ccc(N2CCCC2=O)cc1	101	145*	6	9	22	24	127	20	103
COc1cccc(CC(=O)Nc2nc3ccccc3[nH]2)c1	96	.	-1	112*	-2	-14	109	4	105
Nc1nnc(-c2ccco2)s1	102	103	-8	5	4	-2	.	.	.
O=C(O)C1CCCN(S(=O)(=O)c2ccc(Br)cc2)C1 (centres undefined)	11*[inhibitor]	18*[inhibitor]	3	-55	-7	-3	101	2	101
CCOC(=O)c1cn[nH]c1NC(=S)Nc1ccc(OC)cc1	50*[inhibitor]	62	0	-21	5	-4	106	-1	106
CCNC(=S)Nc1ccc2c(c1)oc1ccccc12	.	.	-5	.	-13	10	.	.	.
N#Cc1ccc(Cl)cc1NC(=O)CNCc1cccs1	91	93	4	-17	7	3	.	.	.
CCOc1cc(C2C(C#N)=C(N)OC(C)=C2C(C)=O)c(Br)c(Br)c1OC(C)C (centres undefined)	68*[inhibitor]	94	12	0	6	-10	96	-4	100
O=C(Cc1ccc([N+](=O)[O-])cc1)N/N=C/c1cccnc1	.	.	-19	.	0	-1	.	.	.
COc1ccc(S(=O)(=O)N2CCN(CC(=O)NC(Cc3ccccc3)C(C)=O)CC2)cc1 (centres undefined)	.	.	-1	.	14	32	.	.	.
CCc1cccc(CC)c1NC(=O)COC(=O)c1ccc(F)c(S(=O)(=O)N(CC)CC)c1	135*	109	2	1	-7	1	102	9	97
Cc1cc(C(=O)Nc2ncn[nH]2)ccc1[N+](=O)[O-]	73*[inhibitor]	91	-3	-1	-21	-9	109	7	105
COC(=O)C(C)(C)ONC(=O)Nc1ccccc1	109	105	3	1	-2	-2	.	.	.
O=C(CCNC(=O)C1CCN(S(=O)(=O)c2ccc(F)cc2)CC1)NCc1ccccc1Cl	99	102	9	3	29	-2	.	.	.
CCN(C(=O)COC(=O)c1ccc(F)c(S(=O)(=O)N2CCOCC2)c1)C1CCS(=O)(=O)C1 (centres undefined)	95	100	1	3	1	-2	.	.	.
O=C(OCC(=O)N1CCCC1)c1cnc(Cl)c(Cl)c1	.	.	-3	.	1	15	.	.	.
CCOc1ccc2c(c1)c(N=NC(=N)N)c(O)n2C	128*	104	-2	1	15	-50	107	4	104
